MITF TRPM1 HTS – MITF TRPM1 promoter activation in melanoma cells; 300,000 compounds, 0.75% hits; SK-MEL-5 TRPM1-promoter luciferase, 24 h; % of positive control, neutral wells = 0; activation, % at 12.5 µM;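 active = mean activation of at least 80% with every replicate also reaching 80%; inconclusive = mean reaches 80% but some replicate falls short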
PGC1a acetyl inh – lowers PGC1a acetylation signal in U2OS cells; AlphaScreen anti-acetyl-lysine; with virally co-expressed GCN5 acetyltransferase; inhibition, % at 15.6 µM; 350,000 compounds, 0.17% hits;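 active = every replicate shows inhibition of at least 40%; inconclusive = mean inhibition at least 40% but some replicate below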
Wnt bcat act – activators of Wnt/beta-catenin signaling. 300,000 compounds, 1.2% hits. activation, % at 9.35 µM. Wnt/beta-catenin reporter cell assay, activator, plate reader. AID 743398; in the data active = activation above about 30%, passing the limit was not always enough; inconclusive = no clear call, values can overlap the other calls
Cneo AK release – Cryptococcus neoformans lysis via adenylate kinase release; C. neoformans lysis, adenylate kinase release luminescence, 4 h; normalised: neutral wells 0, clomiphene wells 100; lysis activity, % at 15 µM; 360,000 compounds, 0.2% hits; AID 651654;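 active = mean lysis activity across replicates of at least 80%, whatever share of replicates individually reach that level; inactive = mean lysis activity below 80%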
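Schedule: static 4 h at 37 °C with compound, 1 h detection; system: C. neoformans cells; benchmarks: Clomiphene as positive control; buffer or medium: fresh YPD medium; measure: luminescence rise reflecting yeast cell lysis; measured by: luminescent adenylate kinase detection reagent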
COX5a expr inh – C2C12 myotube COX5a expression inhibition; shares compounds with PGC1a acetyl inh; maximal activity, %; C2C12 myotubes PGC-1a adenovirus, COX5a qPCR; AID 743461; 45 tested, under 10 active;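 active = fitted dose curve reaching 40% activity at or below the highest valid dose tested; inconclusive = flat fit between 30% and 70%, or an unusable fit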
AID743468 – change in PGC-1a target gene PDK4 expression, dose response, C2C12 myotubes, RT-qPCR, cherry-pick; PGC-1a adenovirus, PDK4 mRNA qPCR; 45 tested, under 10 active; shares compounds with PGC1a acetyl inh; PDK4 expression increase, % at 19.5 µM; AID 743468;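 active = fitted curve reaching a 40% PDK4 expression rise at or below the top valid tested dose; inconclusive = no clear call, values can overlap the other calls; inactive = the rest, including shifts the wrong way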
Each line names hits and unclear results; the compound was inactive in the other large screens (follow-up assays come after a bar, where shown); ! = repeats disagree. Hits are enriched below; roughly 1.5% of the tested compounds scored in any of these assays.

CCOC(=O)c1sc(SC)c2c1CCC/C2=N/OC	none
CCCNC(=O)N(C)C[C@@H]1Oc2ncc(C#CC3CCCCC3)cc2C(=O)N([C@@H](C)CO)C[C@@H]1C	none (no result: MITF TRPM1 HTS, Wnt bcat act)
N#Cc1cc(Oc2cccc3cccnc23)c(-n2nnc3ccccc32)cc1C#N	none | COX5a expr inh inactive | AID743468 inactive
COCCSc1ccccc1C(=O)Nc1cc(C)on1	PGC1a acetyl inh inconclusive | COX5a expr inh inactive | AID743468 inactive
O=C(N[C@H]1CC1c1ccccc1)c1ccc([N+](=O)[O-])cc1 (some centres not stated)	Wnt bcat act 35 (no result: PGC1a acetyl inh, Cneo AK release)
Cc1ccc(S(=O)(=O)N(C)C[C@@H]2Oc3cc(C#Cc4ccncc4)ccc3S(=O)(=O)N([C@H](C)CO)C[C@H]2C)cc1	PGC1a acetyl inh inconclusive (no result: MITF TRPM1 HTS, Wnt bcat act) | COX5a expr inh inactive | AID743468 inactive
CCN(CC(=O)NCc1ccc(Cl)cc1)C(=O)CSCC(=O)Nc1ccc(C)cc1	none | COX5a expr inh inactive | AID743468 inactive
Cc1ccccc1-n1nnnc1Sc1nnnn1-c1ccccc1	PGC1a acetyl inh inconclusive (no result: Wnt bcat act) | COX5a expr inh inactive | AID743468 inactive
C[C@H]1CCCCO[C@@H](CN(C)C(=O)c2ccccc2)[C@@H](C)CN([C@@H](C)CO)C(=O)c2cc(NC(=O)c3ccncc3)ccc2O1	Cneo AK release 86 (no result: MITF TRPM1 HTS, Wnt bcat act)
C=CCNC(=S)NC(=O)c1oc2ccccc2c1C	none (no result: Cneo AK release)
Cc1ccsc1/C=N/Nc1nc(Cl)c(Cl)cc1Cl	none
COc1cccc(NC(=O)N2CC(=O)N3[C@@H](CO)[C@H](c4ccc(C5=CCCC5)cc4)[C@@H]3C2)c1	none (no result: MITF TRPM1 HTS, Wnt bcat act, Cneo AK release)
Cc1ccc(S(=O)(=O)N(C)C[C@@H]2Oc3cc(C#Cc4ccncc4)ccc3S(=O)(=O)N([C@@H](C)CO)C[C@H]2C)cc1	PGC1a acetyl inh 60 (no result: MITF TRPM1 HTS, Wnt bcat act) | COX5a expr inh inactive | AID743468 inactive
C[C@@H]1CN([C@H](C)CO)S(=O)(=O)c2ccc(-c3ccc(F)cc3)cc2O[C@H]1CN(C)C(=O)Nc1ccc(F)cc1	none (no result: MITF TRPM1 HTS, Wnt bcat act, Cneo AK release)
Cc1noc(C)c1NC(=O)Nc1cccc2c1O[C@@H](CN(C)Cc1ccc(Oc3ccccc3)cc1)[C@@H](C)CN([C@@H](C)CO)C2=O	none (no result: MITF TRPM1 HTS, Wnt bcat act)
C#CCN(C[C@@H]1[C@@H](OC(=O)NCCCCCC)[C@@H](OC(=O)NCCCCCC)Cn2c(=O)ccc(=O)n21)S(=O)(=O)c1ccc(C)cc1	PGC1a acetyl inh 92 (no result: MITF TRPM1 HTS) | COX5a expr inh inactive | AID743468 88
Cc1ccc(C)c(NC(=O)CSc2nccn2Cc2ccco2)c1	none (no result: PGC1a acetyl inh)
O=C(C[C@H]1C=C[C@H](NC(=O)c2cccc(F)c2)[C@@H](CO)O1)NCCN1CCCC1	none (no result: MITF TRPM1 HTS, Wnt bcat act)
COC(=O)c1ccc(CN2CCC(CO)(Cc3ccccc3Cl)CC2)cc1	none (no result: Cneo AK release)
CCN1CCN(Cc2ccc(NC(=O)c3ccc(C)c(NC(=O)c4c[nH]c5cc(C(F)(F)F)ccc5c4=O)c3)cc2C(F)(F)F)CC1	PGC1a acetyl inh 78! | COX5a expr inh inactive | AID743468 inactive
COc1ccccc1C#Cc1ccc([C@H]2[C@H](C#N)N(C(=O)C3CCCC3)[C@H]2CO)cc1	PGC1a acetyl inh 65 (no result: MITF TRPM1 HTS, Wnt bcat act, Cneo AK release) | COX5a expr inh inactive | AID743468 inactive
Nc1[nH]c(N=NC(=O)c2ccccc2)c2ccccc12	none (no result: PGC1a acetyl inh, Cneo AK release)
C[C@@H]1CCCCO[C@H](CN(C)C(=O)CCCN(C)C)[C@@H](C)CN([C@H](C)CO)C(=O)c2cc(NC(=O)C3CCCCC3)ccc2O1	none (no result: MITF TRPM1 HTS, PGC1a acetyl inh, Wnt bcat act)
OC(c1cc(C(F)(F)F)nc2c(C(F)(F)F)cccc12)C1CCCCN1 (configuration not stated)	none | COX5a expr inh inactive | AID743468 inactive
CCc1nc(C)cn1S(=O)(=O)c1ccc(Br)cc1	Wnt bcat act 51 (no result: PGC1a acetyl inh)
O=C(OCc1ccccc1)c1ccccc1	none (no result: MITF TRPM1 HTS)
Cc1ccc(Cn2ncc(Cl)c(Cl)c2=O)cc1	none (no result: Wnt bcat act) | COX5a expr inh inactive | AID743468 inactive
CNC(=O)C[C@H]1CC[C@H]2[C@H](COc3ccc(NC(=O)Nc4cc(C)cc(C)c4)cc3C(=O)N2C)O1	none (no result: MITF TRPM1 HTS, Wnt bcat act)
Cc1ccccc1/C=N/Nc1nc2ccccc2[nH]1	none (no result: Cneo AK release)
COc1ccc(C(=O)Nc2cccc(NC(=O)c3ccc(OC)c(OC)c3)n2)cc1OC	PGC1a acetyl inh 61 (no result: MITF TRPM1 HTS) | COX5a expr inh inactive | AID743468 44
